Experimental data as given in ChEMBL document CHEMBL3526018, “Metabolites of PPI-2458, a selective, irreversible inhibitor of methionine aminopeptidase-2: structure determination and in vivo activity” (Drug Metab Dispos, 2013).
The source made the active and inactive calls. The calls are words filed in the database; no cut-off is given here.

Experiments:
Cytochrome P450 3A4 [1] = target: T1, Cytochrome P450 3A4 (Homo sapiens, UniProt P08684); assay: Inhibition of CYP3A4 activity in human liver microsomes using midazolam as a substrate by LC/MS analysis; type: ADME
T1 sequence (P08684 whole entry): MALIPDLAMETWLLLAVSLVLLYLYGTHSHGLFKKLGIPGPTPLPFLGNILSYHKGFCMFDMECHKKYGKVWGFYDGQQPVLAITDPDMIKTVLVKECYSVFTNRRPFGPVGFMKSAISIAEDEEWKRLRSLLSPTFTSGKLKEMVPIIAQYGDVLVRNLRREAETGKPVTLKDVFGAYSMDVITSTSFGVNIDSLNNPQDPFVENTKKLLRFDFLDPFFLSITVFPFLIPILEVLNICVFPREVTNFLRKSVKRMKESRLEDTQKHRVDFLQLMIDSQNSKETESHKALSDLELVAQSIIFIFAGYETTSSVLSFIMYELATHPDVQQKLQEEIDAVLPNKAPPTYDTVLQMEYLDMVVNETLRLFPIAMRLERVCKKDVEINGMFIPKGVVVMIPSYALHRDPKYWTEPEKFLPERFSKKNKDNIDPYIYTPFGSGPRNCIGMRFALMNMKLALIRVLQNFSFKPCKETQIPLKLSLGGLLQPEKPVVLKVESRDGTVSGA

CYP3A5 (Homo sapiens) [2] = assay: Activity of human recombinant CYP3A5 assessed as ((3R,4S,5S,6R)-4-((2R,3R)-3-((E)-4-hydroxy-3-methylbut-2-en-1-yl)-2-methyloxiran-2-yl)-5-methoxy-1-oxaspiro[2.5]octan-6-yl((R)-1-amino-3-methyl-1-oxobutan-2-yl)carbamate) formation per pmol of enzyme
CYP3A4 (Homo sapiens) [3] = assay: Activity of human recombinant CYP3A4 assessed as ((3R,4S,5S,6R)-4-((2R,3R)-3-((E)-4-hydroxy-3-methylbut-2-en-1-yl)-2-methyloxiran-2-yl)-5-methoxy-1-oxaspiro[2.5]octan-6-yl((R)-1-amino-3-methyl-1-oxobutan-2-yl)carbamate) formation per pmol of enzyme
Rattus norvegicus [4] = assay: Inhibition of MetAP2 level in Sprague-Dawley rat whole blood assessed as free enzyme level at 0.3 mg/kg, po by ELISA; type: functional, organism-based; parameters: dose 0.3 mg/kg
Outline: (§1)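 Male Sprague-Dawley rats (200-225 g, n=3 per group) were dosed once IV at 0.3 mg/kg or PO at 0.3 or 3.0 mg/kg, in 11% HPCD in water. Blood, liver, lung, thymus and pooled non-mesenteric lymph nodes were taken at ~24 h and lysed or homogenized with NP-40. Free MetAP2 was measured by ELISA and expressed as % of vehicle.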

Liver microsome [5] = assay: Metabolic stability in rat liver microsomes assessed as retention time of ((3R,4S,5S,6R)-4-((2R,3R)-3-(((S)-3,3-dimethyloxiran-2-yl)methyl)-2-methyloxiran-2-yl)-5-methoxy-1-oxaspiro[2.5]octan-6-yl ((R)-1-amino-3-methyl-1-oxobutan-2-yl)carbamate) at 5 mM by LC/MS analysis; type: ADME; conditions: 5000 µM
Outline: (§2)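 Liver microsomes (pooled male/female) in 100 mM KPO4 pH 7.4 with PPI-2458 (5 mM stock), pre-incubated 5 min at 37°C, then 10 mM NADPH added; 20 min at 37°C with shaking. Time-zero and no-NADPH controls. Quenched with CH3CN; supernatant dried and redissolved in water. Analysed by LC-MS, ESI+ full scan 300–800 amu, C18 column, 10→50% B gradient.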

CYP3A5 (Homo sapiens) [6] = assay: Ratio of Vmax to Km for human recombinant CYP3A5 assessed as ((3R,4S,5S,6R)-5-methoxy-4-((2R,3R)-2-methyl-3-(3-methylbut-2-en-1-yl)oxiran-2-yl)-1-oxaspiro[2.5]octan-6-yl ((R)-1-amino-3-hydroxy-3-methyl-1-oxobutan-2-yl)carbamate) formation; conditions: recombinant enzyme
[7] = Tmax in non-Hodgkin lymphoma patient at 15 mg, po alternate days for 21 days; type: ADME, organism-based; conditions: human, in vivo
Outline: (§3)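 Non-Hodgkin lymphoma patients given oral capsules every other day for 21 days. Plasma sampled predose and at 15, 30 min and 1, 2, 3, 4, 6, 8, 24, 48 h after the first dose. Protein precipitated, extract reconstituted, parent and metabolites quantified by validated LC-MS/MS. CL/F and Vss/F derived from the administered dose.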

CYP3A4 (Homo sapiens) [8] = assay: Activity of human recombinant CYP3A4 assessed as ((3R,4S,5S,6R)-4-((2R,3R)-3-(((S)-3,3-dimethyloxiran-2-yl)methyl)-2-methyloxiran-2-yl)-5-methoxy-1-oxaspiro[2.5]octan-6-yl ((R)-1-amino-3-methyl-1-oxobutan-2-yl)carbamate) formation; conditions: recombinant enzyme
CYP3A4 (Homo sapiens) [9] = assay: Ratio of Vmax to Km for human recombinant CYP3A4 assessed as ((3R,4S,5S,6R)-4-((2R,3R)-3-(((R)-3,3-dimethyloxiran-2-yl)methyl)-2-methyloxiran-2-yl)-5-methoxy-1-oxaspiro[2.5]octan-6-yl ((R)-1-amino-3-methyl-1-oxobutan-2-yl)carbamate) formation; conditions: recombinant enzyme
Rattus norvegicus [10] = assay: Inhibition of MetAP2 level in Sprague-Dawley rat liver assessed as free enzyme level at 3 mg/kg, po by ELISA; type: functional, organism-based; parameters: dose 3 mg/kg; outline: as §1
CYP3A5 (Homo sapiens) [11] = assay: Ratio of Vmax to Km for human recombinant CYP3A5 assessed as ((3R,4S,5S,6R)-4-((2R,3R)-3-(((R)-3,3-dimethyloxiran-2-yl)methyl)-2-methyloxiran-2-yl)-5-methoxy-1-oxaspiro[2.5]octan-6-yl ((R)-1-amino-3-methyl-1-oxobutan-2-yl)carbamate) formation; conditions: recombinant enzyme
Liver microsome [12] = assay: Metabolic stability in dog liver microsomes assessed as retention time of ((3R,4S,5S,6R)-4-((2R,3R)-3-(((S)-3,3-dimethyloxiran-2-yl)methyl)-2-methyloxiran-2-yl)-5-methoxy-1-oxaspiro[2.5]octan-6-yl ((R)-1-amino-3-methyl-1-oxobutan-2-yl)carbamate) at 5 mM by LC/MS analysis; type: ADME, Canis lupus familiaris; conditions: 5000 µM
CYP3A5 (Homo sapiens) [13] = assay: Activity of human recombinant CYP3A5 assessed as ((3R,4S,5S,6R)-5-methoxy-4-((2R,3R)-2-methyl-3-(3-methylbut-2-en-1-yl)oxiran-2-yl)-1-oxaspiro[2.5]octan-6-yl ((R)-1-amino-3-hydroxy-3-methyl-1-oxobutan-2-yl)carbamate) formation per pmol of enzyme
[14] = Metabolic stability in monkey liver microsomes assessed as retention time of ((3R,4S,5S,6R)-4-((2R,3R)-3-(((S)-3,3-dimethyloxiran-2-yl)methyl)-2-methyloxiran-2-yl)-5-methoxy-1-oxaspiro[2.5]octan-6-yl ((R)-1-amino-3-methyl-1-oxobutan-2-yl)carbamate) at 5 mM by LC/MS analysis; type: ADME, Macaca mulatta; conditions: rhesus monkey, 5000 µM; outline: as §2
[15] = Oral steady-state volume of distribution in non-Hodgkin lymphoma patient at 15 mg, po alternate days for 21 days; type: ADME, organism-based; conditions: human, in vivo, read-out: Vss/F; outline: as §3
CYP3A5 (Homo sapiens) [16] = assay: Activity of human recombinant CYP3A5 assessed as ((3R,4S,5S,6R)-4-((2R,3R)-3-(((S)-3,3-dimethyloxiran-2-yl)methyl)-2-methyloxiran-2-yl)-5-methoxy-1-oxaspiro[2.5]octan-6-yl ((R)-1-amino-3-methyl-1-oxobutan-2-yl)carbamate) formation; conditions: recombinant enzyme
Rattus norvegicus [17] = assay: Inhibition of MetAP2 level in Sprague-Dawley rat thymus assessed as free enzyme level at 0.3 mg/kg, iv by ELISA; type: functional, organism-based; parameters: dose 0.3 mg/kg; outline: as §1
CYP3A5 (Homo sapiens) [18] = assay: Activity of human recombinant CYP3A5 assessed as ((3R,4S,5S,6R)-4-((2R,3R)-3-((E)-4-hydroxy-3-methylbut-2-en-1-yl)-2-methyloxiran-2-yl)-5-methoxy-1-oxaspiro[2.5]octan-6-yl((R)-1-amino-3-methyl-1-oxobutan-2-yl)carbamate) formation; conditions: recombinant enzyme
Cytochrome P450 3A4 [19] = target: T1, Cytochrome P450 3A4; assay: Inhibition of CYP3A4 activity in human liver microsomes assessed as dibenzo fluuorescene oxidation up to 40 uM; type: ADME

Ki (Cytochrome P450 3A4 [1]): 58 µM | Vmax (CYP3A5 (Homo sapiens) [2]): 0.8 pmol/min | Vmax (CYP3A4 (Homo sapiens) [3]): 1.41 pmol/min | Drug metabolism (Liver microsome [5]): metabolite_detected | Vmax/Km (CYP3A5 (Homo sapiens) [6]): 0.09 µL/min | Tmax [7]: 36 min | Km (CYP3A4 (Homo sapiens) [8]): 15 µM | Vmax/Km (CYP3A4 (Homo sapiens) [9]): 0.16 µL/min | Vmax/Km (CYP3A5 (Homo sapiens) [11]): 0.17 µL/min | Drug metabolism (Liver microsome [12]): metabolite_detected | Vmax (CYP3A5 (Homo sapiens) [13]): 1.58 pmol/min | Drug metabolism [14]: metabolite_detected | Vd/F [15]: 415 L | Km (CYP3A5 (Homo sapiens) [16]): 17 µM | Km (CYP3A5 (Homo sapiens) [18]): 26 µM | inhibition (INH) (Cytochrome P450 3A4 [19]): Not Active
Structure (SMILES): CO[C@@H]1[C@H](OC(=O)N[C@@H](C(N)=O)C(C)C)CC[C@]2(CO2)[C@H]1[C@@]1(C)O[C@@H]1CC=C(C)C [PPI-2458]
inhibition (Rattus norvegicus [4]): Active | inhibition (Rattus norvegicus [10]): Active | inhibition (Rattus norvegicus [17]): Active
